Here are results for two molecules from ChEMBL document CHEMBL5143609, “Enigmazole C: A Cytotoxic Macrocyclic Lactone and Its Ring-Opened Derivatives from a New Species of Homophymia Sponge” (2022).

In general, GI50 refers to the concentration giving 50% growth inhibition. Usually TGI stands for the concentration giving total growth inhibition. A low value points to more potent growth arrest.

Some results are limits rather than exact numbers.

Holding throughout (type): functional
Holding throughout (details): for CC50: read-out: LC50 (the source's name)

The subject of test [1] is A549. Kind of test: Cytotoxicity against human A549 cells. An outline of the steps: (§1)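 Cell-growth inhibition was tested in human tumor lines: A-549 lung carcinoma, HT-29 colorectal carcinoma, MDA-MB-231 breast adenocarcinoma and PSN-1 pancreatic adenocarcinoma. GI50 is the concentration giving 50% inhibition of cell growth, calculated by a literature procedure. TGI and LC50 endpoints were also reported.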

Test [2] deals with HT-29. Briefly: Cytotoxicity against human HT-29 cells. In short, it runs like this: as §1
The subject of test [3] is MDA-MB-231. Kind of test: Cytotoxicity against human MDA-MB-231 cells. An outline of the steps:
as §1

The test system of test [4] is PSN1. Kind of test: Cytotoxicity against human PSN1 cells. An outline of the steps: as §1

Turning to `C=C1CC(C)CC2CC(=O)C=C(C[C@H](O)CC[C@H](C)C(=O)OC(c3coc(/C=C(/C)C(C)OC)n3)C1)O2` (some centres undefined), the concentration for 50% growth inhibition (GI50) in test [1] was 9.9 µM; in test [2], 18 µM; in test [3], greater than 19 µM; in test [4] it was 8.7 µM. Besides, the TGI in test [1], in test [2], in test [3] and in test [4] was greater than 19 µM throughout. Also, the CC50 in test [1], in test [2], in test [3] and in test [4] was greater than 19 µM throughout.

On to `C=C(C[C@@H](C)C[C@@H]1CC(=O)C=C(/C=C/CC[C@H](C)C(=O)O)O1)C[C@H](O)c1coc(/C=C(/C)[C@@H](C)OC)n1`, for which the concentration for 50% growth inhibition (GI50) worked out at 1.4 µM in test [1], 1 µM in test [2], 4.1 µM in test [3] and 1.1 µM in test [4]. Besides, the concentration for total growth inhibition (TGI) in test [1] is greater than 19 µM; in test [2], 3.7 µM; in test [3], greater than 19 µM; in test [4] it was greater than 19 µM. For the same molecule, the CC50 in test [1], in test [2], in test [3] and in test [4] was greater than 19 µM in each case.
